Assay results as given in ChEMBL document CHEMBL1152689, “Synthesis, tautomerism, and antimicrobial, anti-HCV, anti-SSPE, antioxidant, and antitumor activities of arylazobenzosuberones” (Bioorg Med Chem, 2009).
Converted amounts (≈) assume the structure as drawn. The source made the active and inactive calls. No cut-off for these calls is given here.

Columns and labels:
Staphylococcus aureus [1] = assay: Antimicrobial activity against Staphylococcus aureus at 2.5 ug/mL by agar diffusion method; format: functional; details: read-out: IZ
[2] = tested on: Syncephalastrum racemosum; assay: Antimicrobial activity against Syncephalastrum racemosum at 1.25 ug/mL by agar diffusion method; format: functional; details: read-out: IZ
Penicillium italicum [3] = assay: Antimicrobial activity against Penicillium italicum at 1.25 ug/mL by agar diffusion method; format: functional; details: read-out: IZ
Staphylococcus aureus [4] = assay: Antimicrobial activity against Staphylococcus aureus at 5 ug/mL by agar diffusion method; format: functional; details: read-out: IZ
Penicillium italicum [5] = assay: Antimicrobial activity against Penicillium italicum at 2.5 ug/mL by agar diffusion method; format: functional; details: read-out: IZ
Escherichia coli [6] = assay: Antimicrobial activity against Escherichia coli at 1.25 ug/mL by agar diffusion method; format: functional; details: read-out: IZ
Pseudomonas aeruginosa [7] = assay: Antimicrobial activity against Pseudomonas aeruginosa at 1.25 ug/mL by agar diffusion method; format: functional; details: read-out: IZ
Escherichia coli [8] = assay: Antimicrobial activity against Escherichia coli at 5 ug/mL by agar diffusion method; format: functional; details: read-out: IZ
Aspergillus fumigatus [9] = assay: Antimicrobial activity against Aspergillus fumigatus at 2.5 ug/mL by agar diffusion method; format: functional; details: read-out: IZ
[10] = tested on: Syncephalastrum racemosum; assay: Antimicrobial activity against Syncephalastrum racemosum at 2.5 ug/mL by agar diffusion method; format: functional; details: read-out: IZ
Bacillus subtilis [11] = assay: Antimicrobial activity against Bacillus subtilis at 1.25 ug/mL by agar diffusion method; format: functional; details: read-out: IZ
Escherichia coli [12] = assay: Antimicrobial activity against Escherichia coli at 2.5 ug/mL by agar diffusion method; format: functional; details: read-out: IZ
Pseudomonas aeruginosa [13] = assay: Antimicrobial activity against Pseudomonas aeruginosa at 5 ug/mL by agar diffusion method; format: functional; details: read-out: IZ
Staphylococcus aureus [14] = assay: Antimicrobial activity against Staphylococcus aureus at 1.25 ug/mL by agar diffusion method; format: functional; details: read-out: IZ
Bacillus subtilis [15] = assay: Antimicrobial activity against Bacillus subtilis at 2.5 ug/mL by agar diffusion method; format: functional; details: read-out: IZ
Aspergillus fumigatus [16] = assay: Antimicrobial activity against Aspergillus fumigatus at 5 ug/mL by agar diffusion method; format: functional; details: read-out: IZ
Aspergillus fumigatus [17] = assay: Antimicrobial activity against Aspergillus fumigatus at 1.25 ug/mL by agar diffusion method; format: functional; details: read-out: IZ
Candida albicans [18] = assay: Antimicrobial activity against Candida albicans at 1.25 ug/mL by agar diffusion method; format: functional; details: read-out: IZ
Candida albicans [19] = assay: Antimicrobial activity against Candida albicans at 5 ug/mL by agar diffusion method; format: functional; details: read-out: IZ
Candida albicans [20] = assay: Antimicrobial activity against Candida albicans at 2.5 ug/mL by agar diffusion method; format: functional; details: read-out: IZ
Penicillium italicum [21] = assay: Antimicrobial activity against Penicillium italicum at 5 ug/mL by agar diffusion method; format: functional; details: read-out: IZ
Bacillus subtilis [22] = assay: Antimicrobial activity against Bacillus subtilis at 5 ug/mL by agar diffusion method; format: functional; details: read-out: IZ
[23] = tested on: Syncephalastrum racemosum; assay: Antimicrobial activity against Syncephalastrum racemosum at 5 ug/mL by agar diffusion method; format: functional; details: read-out: IZ
Pseudomonas aeruginosa [24] = assay: Antimicrobial activity against Pseudomonas aeruginosa at 2.5 ug/mL by agar diffusion method; format: functional; details: read-out: IZ
[25] = Antioxidant activity assessed as inhibition of peroxynitrite-mediated 3-nitrotyrosine formation by HPLC; format: functional
In short: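 Tyrosine and peroxynitrite, each 100 µM, reacted with compound at 0–300 µM in 100 mM phosphate buffer pH 7.4 at 37 °C for 15 min. Peroxynitrite made from acidified H2O2 plus KNO2, quenched with NaOH, and kept on ice no longer than 30 min before use.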

Hepatitis C virus = assay: Antiviral activity against HCV by cell based replicon assay; format: functional, Hepacivirus hominis
In short: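 HCV replicon cells plated at 1×10^4 per well. Next day incubated at 37 °C with serially diluted compound in DMEM with 2% FBS and 0.5% DMSO. HCV RNA copy number measured by quantitative RT-PCR on total cellular RNA. Each point is the average of five replicates. Cytotoxicity measured by MTS in parallel.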

Measles morbillivirus = assay: Antiviral activity against Measles virus infected in intracranially dosed hamster assessed as inhibition of subacute sclerosing panencephalitis; format: functional
In short: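 Hamsters under ether anesthesia injected intracranially, into the subarachnoid space at 2 mm depth, at 5, 10 and 20 mg/kg/day for 10 days. Four animals per group sacrificed on days 1–20. Brains homogenized in PBS and centrifuged, supernatant deproteinized with ethanol, then MIC in brain tissue determined by HPLC and bioassay.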

[26] = target: DNA topoisomerase 2-alpha (Mus musculus) (UniProt Q01320); assay: Inhibition of topoisomerase 2 from mouse P388 cells assessed as relaxation of pBR322 DNA by agarose gel electrophoresis relative to etoposide; format: cell-based
In short: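 Topoisomerase II purified from P388 cells. One unit relaxes 0.125 µg supercoiled pBR322 DNA, incubated with or without inhibitor at 30 °C for 1 h in 50 mM Tris-HCl pH 8.0, 100 mM KCl, 10 mM MgCl2, 0.5 mM DTT, 1 mM ATP and 30 µg/ml BSA. Products run on 0.7% agarose in TBE, stained with ethidium bromide and imaged under UV.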

MC-38 = assay: Antitumor activity against mouse Colon 38 cells implanted in iv dosed C57BL/6 mouse administered as single dose; format: functional, organism-based
In short: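 Female C57BL/6 mice, 6 weeks old, given about 30 mg Colon 38 tumor tissue s.c. in the flank. Randomized into groups of n = 5 when tumors reached about 300 mm3 (day 1). Compound in 5% glucose given as a single iv tail-vein dose on day 1; controls received 5% glucose. Tumor volume = (length × width²)/2 and body weight tracked.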

[27] = target: T1, DNA topoisomerase 1 (Homo sapiens) (UniProt P11387); assay: Inhibition of topoisomerase 1 relative to etoposide
T1 sequence (whole entry): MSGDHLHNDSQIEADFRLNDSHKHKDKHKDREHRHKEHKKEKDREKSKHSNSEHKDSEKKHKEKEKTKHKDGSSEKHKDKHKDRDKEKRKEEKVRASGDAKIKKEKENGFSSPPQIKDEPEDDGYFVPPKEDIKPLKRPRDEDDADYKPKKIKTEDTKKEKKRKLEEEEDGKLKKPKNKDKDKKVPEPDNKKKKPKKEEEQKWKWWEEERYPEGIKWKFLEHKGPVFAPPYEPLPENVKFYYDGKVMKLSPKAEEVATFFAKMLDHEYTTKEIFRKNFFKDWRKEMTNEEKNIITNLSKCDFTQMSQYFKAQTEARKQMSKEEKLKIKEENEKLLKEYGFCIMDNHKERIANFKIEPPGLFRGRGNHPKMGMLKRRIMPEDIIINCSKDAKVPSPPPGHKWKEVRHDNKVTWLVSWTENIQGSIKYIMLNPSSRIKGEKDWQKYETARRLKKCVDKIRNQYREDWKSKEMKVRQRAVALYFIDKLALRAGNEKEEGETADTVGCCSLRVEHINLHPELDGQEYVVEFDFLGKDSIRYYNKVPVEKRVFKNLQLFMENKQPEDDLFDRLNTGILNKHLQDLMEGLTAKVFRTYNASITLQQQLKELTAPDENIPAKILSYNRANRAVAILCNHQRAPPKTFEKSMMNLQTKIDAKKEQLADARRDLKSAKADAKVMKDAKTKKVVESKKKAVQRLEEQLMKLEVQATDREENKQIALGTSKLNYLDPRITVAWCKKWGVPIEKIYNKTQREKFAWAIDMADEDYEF

[28] = tested on: Radical scavenging activity; assay: Antioxidant activity assessed as DPPH free radical scavenging activity by measuring reduction in DPPH absorbance by ELISA relative to untreated control; format: functional; set-up: concentration or dose not given beside the values
In short: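 Test compounds dissolved in DMSO, ascorbic acid standard in water, both serially diluted. 10 µl sample added to 90 µl of 100 µM DPPH in methanol and kept in the dark at 37 °C for 30 min. Absorbance read at 515 nm. Blank is DMSO plus DPPH. % reduction = (A_B − A_A)/A_B × 100. Run in triplicate.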

Chain of DNA topoisomerase 2-alpha (Mus musculus) (Q01320 whole entry): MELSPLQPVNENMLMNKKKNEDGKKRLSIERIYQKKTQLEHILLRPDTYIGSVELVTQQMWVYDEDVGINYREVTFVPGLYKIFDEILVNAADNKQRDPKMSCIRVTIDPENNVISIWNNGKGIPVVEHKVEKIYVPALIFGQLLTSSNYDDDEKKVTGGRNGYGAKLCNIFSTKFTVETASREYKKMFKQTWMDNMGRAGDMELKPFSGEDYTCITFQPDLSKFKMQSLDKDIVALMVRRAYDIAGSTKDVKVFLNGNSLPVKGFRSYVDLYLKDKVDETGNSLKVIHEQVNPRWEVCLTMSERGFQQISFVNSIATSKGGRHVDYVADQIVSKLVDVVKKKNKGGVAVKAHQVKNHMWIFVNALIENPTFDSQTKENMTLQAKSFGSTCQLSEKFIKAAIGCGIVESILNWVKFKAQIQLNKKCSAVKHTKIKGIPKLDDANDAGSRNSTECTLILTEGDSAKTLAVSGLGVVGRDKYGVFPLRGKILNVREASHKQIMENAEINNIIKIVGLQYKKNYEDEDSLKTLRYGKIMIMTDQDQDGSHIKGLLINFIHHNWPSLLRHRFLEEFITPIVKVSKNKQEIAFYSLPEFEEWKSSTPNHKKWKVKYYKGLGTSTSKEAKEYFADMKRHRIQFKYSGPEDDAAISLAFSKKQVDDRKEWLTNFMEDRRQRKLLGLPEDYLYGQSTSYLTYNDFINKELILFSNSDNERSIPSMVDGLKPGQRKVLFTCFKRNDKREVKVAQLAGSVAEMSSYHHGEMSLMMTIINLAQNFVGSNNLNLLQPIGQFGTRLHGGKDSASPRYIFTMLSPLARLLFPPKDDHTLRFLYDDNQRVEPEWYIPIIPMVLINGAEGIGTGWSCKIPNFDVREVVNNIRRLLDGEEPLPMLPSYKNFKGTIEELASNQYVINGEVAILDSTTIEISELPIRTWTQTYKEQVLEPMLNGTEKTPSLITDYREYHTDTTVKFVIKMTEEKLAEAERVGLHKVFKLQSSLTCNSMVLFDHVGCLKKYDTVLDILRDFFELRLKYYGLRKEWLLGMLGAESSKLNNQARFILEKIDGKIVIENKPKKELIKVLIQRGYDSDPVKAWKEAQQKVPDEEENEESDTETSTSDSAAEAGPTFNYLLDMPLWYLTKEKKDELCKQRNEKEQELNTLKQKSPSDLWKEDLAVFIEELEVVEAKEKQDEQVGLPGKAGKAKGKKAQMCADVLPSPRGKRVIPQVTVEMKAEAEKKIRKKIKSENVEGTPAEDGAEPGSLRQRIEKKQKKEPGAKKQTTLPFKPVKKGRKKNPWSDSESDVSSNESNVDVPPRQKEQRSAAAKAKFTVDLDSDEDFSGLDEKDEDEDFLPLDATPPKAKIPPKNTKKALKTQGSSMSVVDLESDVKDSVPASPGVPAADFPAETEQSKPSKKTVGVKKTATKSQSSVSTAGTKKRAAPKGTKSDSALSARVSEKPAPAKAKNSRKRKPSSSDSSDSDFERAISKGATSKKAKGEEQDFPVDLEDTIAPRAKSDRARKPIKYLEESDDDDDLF

SMILES | zone of inhibition at 2.5 µg/mL (Staphylococcus aureus [1]) | zone of inhibition at 1.25 µg/mL [2] | zone of inhibition at 1.25 µg/mL (Penicillium italicum [3]) | zone of inhibition at 5 µg/mL (Staphylococcus aureus [4]) | zone of inhibition at 2.5 µg/mL (Penicillium italicum [5]) | zone of inhibition at 1.25 µg/mL (Escherichia coli [6]) | zone of inhibition at 1.25 µg/mL (Pseudomonas aeruginosa [7]) | zone of inhibition at 5 µg/mL (Escherichia coli [8]) | zone of inhibition at 2.5 µg/mL (Aspergillus fumigatus [9]) | zone of inhibition at 2.5 µg/mL [10] | zone of inhibition at 1.25 µg/mL (Bacillus subtilis [11]) | zone of inhibition at 2.5 µg/mL (Escherichia coli [12]) | zone of inhibition at 5 µg/mL (Pseudomonas aeruginosa [13]) | zone of inhibition at 1.25 µg/mL (Staphylococcus aureus [14]) | IC50 [25] | MIC (Hepatitis C virus) | MIC (Measles morbillivirus) | Ratio [26] | Activity (MC-38) | Ratio [27] | also measured
CN(C/C=C/C#CC(C)(C)C)Cc1cccc2ccccc12 [TERBINAFINE] | 6 mm | 9 mm | 4 mm | 15 mm | 9 mm | 13 mm | 0 mm | 27 mm | 18 mm | 13 mm | 11 mm | 20 mm | 11 mm | 4 mm | – | – | – | – | – | – | zone of inhibition at 2.5 µg/mL (Bacillus subtilis [15]): 18 mm; zone of inhibition at 5 µg/mL (Aspergillus fumigatus [16]): 24 mm; zone of inhibition at 1.25 µg/mL (Aspergillus fumigatus [17]): 11 mm; zone of inhibition at 1.25 µg/mL (Candida albicans [18]): 6 mm; zone of inhibition at 5 µg/mL (Candida albicans [19]): 19 mm; zone of inhibition at 2.5 µg/mL (Candida albicans [20]): 10 mm; zone of inhibition at 5 µg/mL (Penicillium italicum [21]): 19 mm; zone of inhibition at 5 µg/mL (Bacillus subtilis [22]): 22 mm; zone of inhibition at 5 µg/mL [23]: 21 mm; zone of inhibition at 2.5 µg/mL (Pseudomonas aeruginosa [24]): 5 mm
Cc1c(C)c2c(c(C)c1O)CCC(C)(C(=O)O)O2 (centres undefined) [TROLOX] | – | – | – | – | – | – | – | – | – | – | – | – | – | – | 58.4 µM | – | – | – | – | – | –
O=C1/C(=N/Nc2ccccc2)CCCc2ccccc21 | – | – | – | – | – | – | – | – | – | – | – | – | – | – | 56 µM | 1.07 µg/mL (≈ 4.05 µM) | 6.12 µg/mL (≈ 23.2 µM) | 4.4 | Active | 4.3 | –
O=C1/C(=N/Nc2cccc([N+](=O)[O-])c2)CCCc2ccccc21 | 6 mm | 9 mm | 0 mm | 10 mm | 0 mm | 0 mm | 0 mm | 12 mm | 11 mm | 12 mm | 8 mm | 5 mm | 0 mm | 0 mm | 56 µM | 1.04 µg/mL (≈ 3.37 µM) | 6.11 µg/mL (≈ 19.8 µM) | 4.53 | Active | 4.5 | zone of inhibition at 2.5 µg/mL (Bacillus subtilis [15]): 13 mm; zone of inhibition at 5 µg/mL (Aspergillus fumigatus [16]): 20 mm; zone of inhibition at 1.25 µg/mL (Aspergillus fumigatus [17]): 8 mm; zone of inhibition at 1.25 µg/mL (Candida albicans [18]): 5 mm; zone of inhibition at 5 µg/mL (Candida albicans [19]): 15 mm; Activity [28]: 81.1%; zone of inhibition at 2.5 µg/mL (Candida albicans [20]): 8 mm; zone of inhibition at 5 µg/mL (Penicillium italicum [21]): 0 mm; zone of inhibition at 5 µg/mL (Bacillus subtilis [22]): 19 mm; zone of inhibition at 5 µg/mL [23]: 19 mm; zone of inhibition at 2.5 µg/mL (Pseudomonas aeruginosa [24]): 0 mm
COc1ccc(N/N=C2\CCCc3ccccc3C2=O)cc1 | – | – | – | – | – | – | – | – | – | – | – | – | – | – | 54.2 µM | 1.01 µg/mL (≈ 3.43 µM) | 6.01 µg/mL (≈ 20.4 µM) | 4.9 | Active | 4.8 | Activity [28]: 83.9%
